In ChEMBL document CHEMBL4616673 (J Med Chem, 2020):
Converted amounts (≈) assume the structure as drawn.

What was measured:
[1] = Acute toxicity in BALB/c mouse assessed as effect on blood CHO1 level at 400 mg/kg, po measured on day 14; assay type: organism-based; details: in vivo
In short: (§1)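 BALB/c mice, female and male, 6-8 weeks old, given oral doses within 24 h, up to 400 mg/kg (free compound) or 800 mg/kg (nanocrystal formulation). Watched for body weight loss, diarrhea, anorexia, skin ulcer and toxic death. Serum biochemistry panel was run at the end of treatment.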

Raji [2] = experiment: Induction of apoptosis in human Raji cells assessed as early apoptotic cells at 0.031 uM measured after 48 hrs by Annexin V-FITC staining based flow cytometry (reference value: 1 %); assay type: functional
[3] = target: Dihydroorotate dehydrogenase (quinone), mitochondrial (Homo sapiens, UniProt Q02127); experiment: Inhibition of human DHODH using dihydroorotate as substrate and CoQ10 as co-substrate preincubated for 30 mins followed by substrate addition by DCIP coupled microplate reader assay
Dihydroorotate dehydrogenase (quinone), mitochondrial, sequence (Q02127 whole entry): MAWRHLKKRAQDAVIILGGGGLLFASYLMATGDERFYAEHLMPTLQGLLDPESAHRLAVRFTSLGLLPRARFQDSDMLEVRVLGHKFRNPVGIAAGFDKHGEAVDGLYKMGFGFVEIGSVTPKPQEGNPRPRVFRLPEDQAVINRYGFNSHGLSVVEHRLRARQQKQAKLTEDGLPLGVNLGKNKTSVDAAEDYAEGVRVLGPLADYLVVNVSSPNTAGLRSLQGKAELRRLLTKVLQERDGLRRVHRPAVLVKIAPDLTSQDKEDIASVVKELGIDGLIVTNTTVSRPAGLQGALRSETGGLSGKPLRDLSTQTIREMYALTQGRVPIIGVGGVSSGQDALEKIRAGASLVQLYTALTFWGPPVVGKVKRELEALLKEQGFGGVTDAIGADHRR

[4] = Acute toxicity in BALB/c mouse assessed as effect on blood TG level at 400 mg/kg, po measured on day 14; assay type: organism-based; details: in vivo; in short: as §1
[5] = Solubility of the compound in PBS; assay type: physicochemical
[6] = Acute toxicity in po dosed BALB/c mouse assessed as maximum tolerated dose; assay type: organism-based; details: in vivo
In short: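 Acute oral dose-escalation in female and male BALB/c mice, 6-8 weeks old, dosed within 24 h. MTD is the highest dose without obvious side effects: body weight loss, diarrhea, anorexia, skin ulcer or toxic death.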

[7] = Acute toxicity in BALB/c mouse assessed as effect on blood CREA level at 800 mg/kg, po measured on day 14; assay type: organism-based; details: in vivo; in short: as §1
[8] = Acute toxicity in BALB/c mouse assessed as effect on blood BUN level at 400 mg/kg, po measured on day 14; assay type: organism-based; details: in vivo; in short: as §1
[9] = Toxicity in NOD-SCID nude mouse xenografted with human Raji cells assessed as death at 40 to 80 mg/kg/day, po administered 6 days a week for 3 weeks; assay type: organism-based; details: in vivo
In short: (§2)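 Mice, 6-7 weeks old, injected s.c. with 1×10^7 Raji cells in serum-free medium plus basement membrane matrix. At 100–200 mm3 tumours, randomised (n=6). Oral dosing 6 days/week for 3 weeks: 30 mg/kg/d free compound suspended in 5% NMP/95% PEG400, or 40 or 80 mg/kg/d nanocrystal. Body weight and tumour volume measured every 3 days.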

Raji [10] = experiment: Cell cycle arrest in human Raji cells assessed as accumulation at S phase at 0.031 uM measured after 24 hrs by propidium iodide/RNase staining based flow cytometry (reference value: 52%); assay type: functional
[11] = Acute toxicity in BALB/c mouse assessed as effect on blood TG level at 800 mg/kg, po measured on day 14; assay type: organism-based; details: in vivo; in short: as §1
Raji [12] = experiment: Antitumor activity against human Raji cells xenografted in NOD-SCID nude mouse assessed as tumor growth inhibition at 80 mg/kg/day, po administered 6 days a week for 3 weeks relative to control; assay type: functional; details: read-out: TGI
[13] = Half life in human liver microsomes at 1 uM in presence of NADPH by LC-MS analysis; assay type: ADME, Microsome
In short: (§3)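 Compound at 1 μM with 0.5 mg/mL human, rat or mouse liver microsomes and 1 mM NADPH. Stopped with acetonitrile at 0, 5, 15, 30, 45, 60 and 90 min, centrifuged. Supernatant analysed by LC-MS/MS.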

MCF7 = experiment: Antiproliferative activity against human MCF7 cells assessed as reduction in cell viability measured after 48 hrs by MTT assay; assay type: functional, cell-based; details: Homo sapiens, MCF7, 48 h
[14] = Acute toxicity in BALB/c mouse assessed as effect on blood CK level at 400 mg/kg, po measured on day 14; assay type: organism-based; details: in vivo; in short: as §1
Raji [15] = experiment: Induction of apoptosis in human Raji cells assessed as late apoptotic cells at 0.031 uM measured after 48 hrs by Annexin V-FITC staining based flow cytometry (reference value: 0.7 %); assay type: functional
[16] = Acute toxicity in BALB/c mouse assessed as effect on blood BUN level at 800 mg/kg, po measured on day 14; assay type: organism-based; details: in vivo; in short: as §1
[17] = Toxicity in NOD-SCID nude mouse xenografted with human Raji cells assessed as effect on body weight at 30 mg/kg/day, po administered 6 days a week for 3 weeks and measured every 3 days; assay type: organism-based; details: in vivo; in short: as §2
[18] = Acute toxicity in BALB/c mouse assessed as effect on blood TP level at 400 mg/kg, po measured on day 14; assay type: organism-based; details: in vivo; in short: as §1
Raji [19] = experiment: Induction of apoptosis in human Raji cells assessed as late apoptotic cells at 0.063 uM measured after 48 hrs by Annexin V-FITC staining based flow cytometry (reference value: 0.7 %); assay type: functional
Raji [20] = experiment: Induction of apoptosis in human Raji cells assessed as early apoptotic cells at 0.063 uM measured after 48 hrs by Annexin V-FITC staining based flow cytometry (reference value: 1 %); assay type: functional
[21] = Half life in mouse liver microsomes at 1 uM in presence of NADPH by LC-MS analysis; assay type: ADME, Microsome; in short: as §3
[22] = Acute toxicity in BALB/c mouse assessed as effect on lung at 400 mg/kg, po measured on day 14 by H and E staining based light microscopic analysis; assay type: organism-based; details: in vivo
In short: (§4)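 Female and male BALB/c mice, 6-8 weeks old, dosed orally within 24 h at up to 400 mg/kg (free compound) or 800 mg/kg (nanocrystal). At the end of treatment, heart, liver, spleen, lung and kidney were sectioned, stained with H&E and imaged by light microscopy.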

[23] = Acute toxicity in BALB/c mouse assessed as effect on blood CHO1 level at 800 mg/kg, po measured on day 14; assay type: organism-based; details: in vivo; in short: as §1
Raji [24] = experiment: Induction of apoptosis in human Raji cells assessed as necrotic cells at 0.063 uM measured after 48 hrs by Annexin V-FITC staining based flow cytometry (reference value: 0.21 %); assay type: functional
HCT-116 = experiment: Antiproliferative activity against human HCT116 cells assessed as reduction in cell viability measured after 48 hrs by MTT assay; assay type: functional, cell-based; details: Homo sapiens, HCT-116, 48 h
Raji [25] = experiment: Induction of apoptosis in human Raji cells assessed as late apoptotic cells at 0.125 uM measured after 48 hrs by Annexin V-FITC staining based flow cytometry (reference value: 0.7 %); assay type: functional
[26] = Acute toxicity in BALB/c mouse assessed as effect on blood CREA level at 400 mg/kg, po measured on day 14; assay type: organism-based; details: in vivo; in short: as §1
[27] = Acute toxicity in BALB/c mouse assessed as effect on blood AST level at 400 mg/kg, po measured on day 14; assay type: organism-based; details: in vivo; in short: as §1
[28] = Toxicity in NOD-SCID nude mouse xenografted with human Raji cells assessed as dermatitis at 40 to 80 mg/kg/day, po administered 6 days a week for 3 weeks; assay type: organism-based; details: in vivo; in short: as §2
[29] = Acute toxicity in BALB/c mouse assessed as effect on kidney at 800 mg/kg, po measured on day 14 by H and E staining based light microscopic analysis; assay type: organism-based; details: in vivo; in short: as §4
[30] = Toxicity in NOD-SCID nude mouse xenografted with human Raji cells assessed as death at 30 mg/kg/day, po administered 6 days a week for 3 weeks; assay type: organism-based; details: in vivo; in short: as §2

For `O=C1c2ccccc2C(=O)c2c1nnn2-c1cc(F)c(-c2ccccc2F)c(F)c1`, the Activity [1] was “Non-Toxic”, the Activity (Raji [2]) was 3.09% and the IC50 [3] was 4.5 nM. The Activity [4] was “Non-Toxic”, the solubility [5] was 33.8 µg/mL (≈ 83.4 µM) and the MTD ([6]; BALB/c, read-out: MTD) was 400 mg/kg. The MTD [6] was 800 mg/kg, the Activity [7] was “Non-Toxic” and the Activity [8] was “Non-Toxic”. For the same compound, the Activity [9] was “Non-Toxic”, the Activity (Raji [10]) was 76.62% and the Activity [11] was “Non-Toxic”. It also gave an inhibition in vivo at 80 mg/kg/day (Raji [12]) of 68%, a half-life at 1 µM ([13]; liver microsomes) of 32 min and a t1/2 ([13]; microsomes, 1 µM) of 63 min. For the same compound, the IC50 (MCF7) was 9.61 µM, the Activity [14] was “Non-Toxic” and the Activity (Raji [15]) was 3.4%. The Activity [16] was “Non-Toxic”, the Activity [17] was “Non-Toxic” and the Activity [18] was “Non-Toxic”. For the same compound, the Activity (Raji [19]) was 4.26%, the Activity (Raji [20]) was 3.08% and the half-life at 1 µM ([21]; liver microsomes) was 37 min. The t1/2 ([21]; microsomes, 1 µM) was 50 min, the Activity [22] was “Non-Toxic” and the Activity [23] was “Non-Toxic”. It also gave an Activity (Raji [24]) of 0.34%, an IC50 (HCT-116) of 290 nM and an Activity (Raji [25]) of 6.04%. The Activity [26] was “Non-Toxic”, the Activity [27] was “Non-Toxic” and the Activity [28] was “Non-Toxic”. The Activity [29] was “Non-Toxic” and the Activity [30] was “Non-Toxic”.
